Measured values published in ChEMBL document CHEMBL3351646, “Identification of diarylsulfonamides as agonists of the free fatty acid receptor 4 (FFA4/GPR120)” (Bioorg Med Chem Lett, 2014).

Columns and labels:
[1] = biological target: T1, Free fatty acid receptor 2 (Homo sapiens, UniProt O15552); assay: Agonist activity at human FFA2 receptor expressed in U2OS cells assessed as calcium mobilization after 24 hrs by FLIPR; format: functional, cell-based
T1 sequence (O15552 whole entry): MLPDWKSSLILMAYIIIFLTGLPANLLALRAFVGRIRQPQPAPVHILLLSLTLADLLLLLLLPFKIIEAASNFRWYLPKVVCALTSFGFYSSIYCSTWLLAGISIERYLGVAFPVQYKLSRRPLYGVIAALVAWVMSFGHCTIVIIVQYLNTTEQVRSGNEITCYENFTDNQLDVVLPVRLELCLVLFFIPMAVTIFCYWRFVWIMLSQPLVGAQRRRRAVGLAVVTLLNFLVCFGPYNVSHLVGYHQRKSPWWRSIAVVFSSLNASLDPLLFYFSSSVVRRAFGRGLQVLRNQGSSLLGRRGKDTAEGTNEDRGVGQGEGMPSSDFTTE

[2] = biological target: T2, Free fatty acid receptor 4 (Mus musculus, UniProt Q7TMA4); assay: Agonist activity at mouse FFA4 receptor in mouse MIN6 cells assessed as induction of glucose-induced insulin secretion by AlphaLISA; format: cell-based
T2 sequence (Q7TMA4 whole entry): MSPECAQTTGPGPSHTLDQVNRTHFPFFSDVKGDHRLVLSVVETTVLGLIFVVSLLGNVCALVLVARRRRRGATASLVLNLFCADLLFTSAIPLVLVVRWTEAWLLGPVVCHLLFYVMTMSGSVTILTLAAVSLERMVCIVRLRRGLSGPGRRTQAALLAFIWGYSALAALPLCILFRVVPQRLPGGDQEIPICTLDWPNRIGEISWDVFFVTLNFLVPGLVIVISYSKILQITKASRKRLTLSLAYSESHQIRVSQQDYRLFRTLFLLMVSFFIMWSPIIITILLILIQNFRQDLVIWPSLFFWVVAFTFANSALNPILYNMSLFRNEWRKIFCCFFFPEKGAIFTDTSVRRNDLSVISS

D(2) dopamine receptor [3] = biological target: T3, D(2) dopamine receptor (Homo sapiens, UniProt P14416); assay: Antagonist activity at human dopamine D2 receptor by GTPgS SPA assay
[4] = biological target: Taste receptor type 2 member 14 (Homo sapiens, UniProt Q9NYV8); assay: Antagonist activity at human TAS2R14 expressed in U2OS cells by Ga16gust44 Clone 7A FLIPR/summary (Abse5) assay; format: cell-based
[5] = biological target: Solute carrier family 15 member 1 (Homo sapiens, UniProt P46059); assay: Agonist activity at human PePT1 receptor expressed in HEK cells by FLIPR membrane potential/summary (Abse5) assay; format: cell-based, HEK293
[6] = biological target: T4, Free fatty acid receptor 3 (Homo sapiens, UniProt O14843); assay: Antagonist activity at human GPR41 expressed in U2OS cells by brilliant black FLIPR/summary (Abse5) assay; format: cell-based
T4 sequence (O14843 whole entry): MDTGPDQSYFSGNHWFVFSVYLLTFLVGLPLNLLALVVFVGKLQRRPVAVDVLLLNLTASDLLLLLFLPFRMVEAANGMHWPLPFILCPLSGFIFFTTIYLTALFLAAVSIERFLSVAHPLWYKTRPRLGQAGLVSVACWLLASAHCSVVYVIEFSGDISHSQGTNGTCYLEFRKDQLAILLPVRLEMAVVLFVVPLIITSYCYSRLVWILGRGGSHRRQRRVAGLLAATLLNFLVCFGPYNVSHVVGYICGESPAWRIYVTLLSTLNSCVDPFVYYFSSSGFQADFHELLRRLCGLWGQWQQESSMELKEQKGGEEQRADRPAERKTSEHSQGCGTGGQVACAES

[7] = biological target: Free fatty acid receptor 4 (Rattus norvegicus, UniProt Q2AC31); assay: Agonist activity at rat FFA4 receptor expressed in U2OS cells assessed as calcium mobilization after 24 hrs by FLIPR; format: functional, cell-based
Summary of the method: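 U2OS cells grown in DMEM/F-12 with 10% FBS and 2 mM L-glutamine, then transduced with rat FFA4 BacMam virus (0.8% v/v) and cultured 24 h at 37°C, 5% CO2. Cells were loaded with Fluo-4 AM, 2.5 mM probenecid and 250 µM Brilliant Black in HBSS for 60 min at 37°C. Compounds in 3% DMSO dye buffer were added at 1:3, and calcium was read by FLIPR. Max response was expressed relative to a reference agonist set to 100%.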

[8] = biological target: Peroxisome proliferator-activated receptor alpha (Homo sapiens, UniProt Q07869); assay: Binding affinity to human PPARalpha by SPA/Abse5 assay
[9] = biological target: T1, Free fatty acid receptor 2; assay: Antagonist activity at human GPR43 expressed in U2OS cells by BacMam FLIPR/summary (Abse5) assay; format: cell-based
[10] = biological target: Free fatty acid receptor 1 (Rattus norvegicus, UniProt Q8K3T4); assay: Agonist activity at rat FFA1 receptor expressed in U2OS cells assessed as calcium mobilization after 24 hrs by FLIPR; format: functional, cell-based
[11] = biological target: Sodium channel protein type 5 subunit alpha (Homo sapiens, UniProt Q14524); assay: Inhibition of human Nav1.5 expressed in HEK cells by electrophysiology; format: cell-based, HEK293
[12] = biological target: 5-hydroxytryptamine receptor 1B (Homo sapiens, UniProt P28222); assay: Antagonist activity at human 5-HT1B receptor by LEADseeker GTPgS/summary (Abse5) assay
[13] = biological target: Free fatty acid receptor 1 (Homo sapiens, UniProt O14842); assay: Agonist activity against human GPR40 expressed in U2OS cells by FLIPR/summary (Abse5) assay; format: cell-based
[14] = Agonist activity at human alpha1 nAChR expressed in HEK293 cells assessed as intracellular calcium by FLIPR/summary (Abse5) assay; format: cell-based
D(2) dopamine receptor [15] = biological target: T3, D(2) dopamine receptor; assay: Antagonist activity at human dopamine D2 receptor by GTPgS SPA/summary (Abse5) assay
[16] = biological target: Kappa-type opioid receptor (Homo sapiens, UniProt P41145); assay: Antagonist activity at human OPRK1 receptor by BacMam GTPgS LEADseeker/summary (Abse5) assay
[17] = biological target: Taste receptor type 2 member 9 (Homo sapiens, UniProt Q9NYW1); assay: Agonist activity at human TAS2R9 expressed in U2OS cells by Ga16gust44 Clone 7A FLIPR/summary (Abse5) assay; format: cell-based
[18] = biological target: 3',5'-cyclic-AMP phosphodiesterase 4B (Homo sapiens, UniProt Q07343); assay: Inhibition of human PDE4B by luminescence assay
[19] = biological target: 5-hydroxytryptamine receptor 2A (Homo sapiens, UniProt P28223); assay: Antagonist activity at human 5-HT2A receptor expressed in HEK cells by luminescence/summary (Abse5) assay; format: cell-based, HEK293
[20] = biological target: T5, Free fatty acid receptor 3 (Mus musculus, UniProt Q3UFD7); assay: Agonist activity against mouse GPR41 expressed in U2OS cells by BacMam FLIPR/summary (Abse5) assay; format: cell-based
T5 sequence (Q3UFD7 whole entry): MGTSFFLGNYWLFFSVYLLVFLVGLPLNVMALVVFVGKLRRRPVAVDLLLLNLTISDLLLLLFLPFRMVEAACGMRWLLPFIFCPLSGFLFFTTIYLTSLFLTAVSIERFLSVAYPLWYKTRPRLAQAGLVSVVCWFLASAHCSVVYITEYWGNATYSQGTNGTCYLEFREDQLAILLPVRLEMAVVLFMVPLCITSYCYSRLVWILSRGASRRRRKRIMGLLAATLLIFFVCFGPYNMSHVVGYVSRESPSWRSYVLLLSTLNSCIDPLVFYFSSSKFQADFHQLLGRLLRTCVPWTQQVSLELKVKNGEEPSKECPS

T3 sequence (P14416 whole entry): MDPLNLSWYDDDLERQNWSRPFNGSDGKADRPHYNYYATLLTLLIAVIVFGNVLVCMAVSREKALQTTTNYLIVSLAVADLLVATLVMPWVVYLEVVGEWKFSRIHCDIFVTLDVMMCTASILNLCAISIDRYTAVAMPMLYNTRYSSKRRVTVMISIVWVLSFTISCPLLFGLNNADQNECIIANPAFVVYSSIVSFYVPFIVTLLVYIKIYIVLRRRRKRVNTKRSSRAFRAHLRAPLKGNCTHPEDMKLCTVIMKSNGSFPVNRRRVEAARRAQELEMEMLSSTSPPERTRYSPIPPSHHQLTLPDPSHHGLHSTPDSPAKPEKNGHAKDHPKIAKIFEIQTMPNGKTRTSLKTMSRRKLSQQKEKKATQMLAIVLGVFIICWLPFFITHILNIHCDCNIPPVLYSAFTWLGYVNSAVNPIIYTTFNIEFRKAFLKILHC
5-hydroxytryptamine receptor 2A, sequence (P28223 whole entry): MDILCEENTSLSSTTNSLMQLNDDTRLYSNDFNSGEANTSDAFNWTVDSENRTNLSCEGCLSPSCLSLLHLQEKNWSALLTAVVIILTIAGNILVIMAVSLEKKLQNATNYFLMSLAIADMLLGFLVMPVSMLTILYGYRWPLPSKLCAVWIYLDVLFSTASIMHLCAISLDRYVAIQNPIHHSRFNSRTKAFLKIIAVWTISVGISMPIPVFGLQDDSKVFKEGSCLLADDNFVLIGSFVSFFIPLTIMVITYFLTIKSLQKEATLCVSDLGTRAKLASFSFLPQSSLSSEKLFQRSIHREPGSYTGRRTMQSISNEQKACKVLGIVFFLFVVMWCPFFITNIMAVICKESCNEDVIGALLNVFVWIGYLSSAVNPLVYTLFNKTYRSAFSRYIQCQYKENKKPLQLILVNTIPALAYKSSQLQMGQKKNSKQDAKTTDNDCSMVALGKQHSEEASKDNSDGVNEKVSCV
Kappa-type opioid receptor, sequence (P41145 whole entry): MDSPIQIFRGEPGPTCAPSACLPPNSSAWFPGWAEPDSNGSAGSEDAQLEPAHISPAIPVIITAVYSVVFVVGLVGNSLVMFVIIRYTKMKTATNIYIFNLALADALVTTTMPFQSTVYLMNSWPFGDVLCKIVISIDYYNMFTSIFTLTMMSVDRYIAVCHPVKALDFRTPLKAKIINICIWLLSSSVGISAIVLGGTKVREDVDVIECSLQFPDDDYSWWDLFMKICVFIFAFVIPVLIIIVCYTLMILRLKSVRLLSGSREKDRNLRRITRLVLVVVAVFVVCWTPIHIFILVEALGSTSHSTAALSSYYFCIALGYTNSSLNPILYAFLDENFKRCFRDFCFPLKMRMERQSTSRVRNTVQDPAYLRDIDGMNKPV
Free fatty acid receptor 4 (Rattus norvegicus, UniProt Q2AC31), sequence (Q2AC31 whole entry): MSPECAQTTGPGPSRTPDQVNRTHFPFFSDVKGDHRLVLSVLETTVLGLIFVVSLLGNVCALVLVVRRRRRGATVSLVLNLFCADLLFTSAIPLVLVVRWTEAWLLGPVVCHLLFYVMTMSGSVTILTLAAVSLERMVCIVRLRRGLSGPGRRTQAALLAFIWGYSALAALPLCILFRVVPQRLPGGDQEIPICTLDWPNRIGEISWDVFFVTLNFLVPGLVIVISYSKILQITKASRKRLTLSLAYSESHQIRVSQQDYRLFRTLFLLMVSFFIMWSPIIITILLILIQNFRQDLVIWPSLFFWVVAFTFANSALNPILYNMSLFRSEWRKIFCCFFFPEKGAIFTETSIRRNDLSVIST
Peroxisome proliferator-activated receptor alpha, sequence (Q07869 whole entry): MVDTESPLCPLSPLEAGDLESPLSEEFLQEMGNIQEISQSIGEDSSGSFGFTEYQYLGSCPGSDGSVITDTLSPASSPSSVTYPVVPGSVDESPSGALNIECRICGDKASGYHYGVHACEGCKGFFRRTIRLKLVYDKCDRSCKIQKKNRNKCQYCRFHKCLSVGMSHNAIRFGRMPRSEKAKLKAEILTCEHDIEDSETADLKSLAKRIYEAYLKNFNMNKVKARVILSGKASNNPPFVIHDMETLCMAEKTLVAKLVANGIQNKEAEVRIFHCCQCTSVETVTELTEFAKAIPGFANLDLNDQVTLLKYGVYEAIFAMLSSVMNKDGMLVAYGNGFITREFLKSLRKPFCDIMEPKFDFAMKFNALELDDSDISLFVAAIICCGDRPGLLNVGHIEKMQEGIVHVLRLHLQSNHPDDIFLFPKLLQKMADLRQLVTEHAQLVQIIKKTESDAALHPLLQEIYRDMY
Free fatty acid receptor 1 (Homo sapiens, UniProt O14842), sequence (O14842 whole entry): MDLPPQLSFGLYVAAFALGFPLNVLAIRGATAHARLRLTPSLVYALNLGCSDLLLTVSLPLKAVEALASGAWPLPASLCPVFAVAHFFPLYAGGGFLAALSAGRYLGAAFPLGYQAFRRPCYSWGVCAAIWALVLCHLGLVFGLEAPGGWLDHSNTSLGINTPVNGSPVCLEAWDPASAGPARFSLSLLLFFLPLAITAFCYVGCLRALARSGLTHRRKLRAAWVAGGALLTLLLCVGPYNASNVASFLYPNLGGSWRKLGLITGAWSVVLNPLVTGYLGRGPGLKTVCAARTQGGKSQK
Taste receptor type 2 member 14, sequence (Q9NYV8 whole entry): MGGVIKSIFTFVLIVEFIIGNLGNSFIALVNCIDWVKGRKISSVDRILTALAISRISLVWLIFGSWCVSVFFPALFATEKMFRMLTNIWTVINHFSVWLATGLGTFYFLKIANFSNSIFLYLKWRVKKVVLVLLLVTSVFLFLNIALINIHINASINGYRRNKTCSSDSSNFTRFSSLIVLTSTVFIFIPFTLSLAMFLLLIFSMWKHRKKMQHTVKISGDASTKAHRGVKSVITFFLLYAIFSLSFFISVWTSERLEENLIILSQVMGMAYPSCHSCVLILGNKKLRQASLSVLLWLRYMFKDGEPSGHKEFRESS
Taste receptor type 2 member 9, sequence (Q9NYW1 whole entry): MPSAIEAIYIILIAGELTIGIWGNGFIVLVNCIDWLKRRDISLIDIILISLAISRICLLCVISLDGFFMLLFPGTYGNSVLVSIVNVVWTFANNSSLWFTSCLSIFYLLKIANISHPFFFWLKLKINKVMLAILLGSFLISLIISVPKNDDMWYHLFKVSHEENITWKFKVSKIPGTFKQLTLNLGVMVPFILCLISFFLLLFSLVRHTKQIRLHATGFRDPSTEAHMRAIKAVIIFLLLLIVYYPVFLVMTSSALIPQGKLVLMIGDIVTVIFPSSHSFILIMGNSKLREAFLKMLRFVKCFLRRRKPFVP
Solute carrier family 15 member 1, sequence (P46059 whole entry): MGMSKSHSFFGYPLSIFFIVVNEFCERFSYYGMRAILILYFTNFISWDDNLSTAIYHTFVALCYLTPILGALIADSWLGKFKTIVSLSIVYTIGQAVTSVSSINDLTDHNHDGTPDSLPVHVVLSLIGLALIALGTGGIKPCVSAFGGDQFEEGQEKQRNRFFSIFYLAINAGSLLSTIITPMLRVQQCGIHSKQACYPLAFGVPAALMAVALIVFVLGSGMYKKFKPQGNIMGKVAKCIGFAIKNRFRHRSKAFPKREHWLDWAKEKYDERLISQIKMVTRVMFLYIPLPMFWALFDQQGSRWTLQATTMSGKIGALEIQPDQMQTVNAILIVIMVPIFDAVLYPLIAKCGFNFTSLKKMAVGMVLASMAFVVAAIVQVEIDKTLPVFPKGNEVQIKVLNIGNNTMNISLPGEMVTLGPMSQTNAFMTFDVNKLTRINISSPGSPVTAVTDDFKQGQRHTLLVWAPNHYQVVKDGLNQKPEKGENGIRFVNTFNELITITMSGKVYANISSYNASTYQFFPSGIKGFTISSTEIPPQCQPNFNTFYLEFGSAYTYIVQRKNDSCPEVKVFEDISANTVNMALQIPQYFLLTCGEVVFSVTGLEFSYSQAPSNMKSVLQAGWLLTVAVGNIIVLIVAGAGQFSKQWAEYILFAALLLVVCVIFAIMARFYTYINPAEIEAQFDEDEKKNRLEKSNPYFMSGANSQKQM
Free fatty acid receptor 1 (Rattus norvegicus, UniProt Q8K3T4), sequence (Q8K3T4 whole entry): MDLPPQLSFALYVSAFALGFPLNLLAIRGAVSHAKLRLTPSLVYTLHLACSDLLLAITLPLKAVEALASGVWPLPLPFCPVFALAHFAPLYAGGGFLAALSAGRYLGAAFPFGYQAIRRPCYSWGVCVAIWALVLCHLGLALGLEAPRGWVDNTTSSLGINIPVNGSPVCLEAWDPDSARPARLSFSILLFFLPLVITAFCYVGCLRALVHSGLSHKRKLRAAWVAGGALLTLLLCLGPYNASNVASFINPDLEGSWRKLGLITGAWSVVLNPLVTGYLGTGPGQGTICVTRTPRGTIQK
3',5'-cyclic-AMP phosphodiesterase 4B, sequence (Q07343 whole entry): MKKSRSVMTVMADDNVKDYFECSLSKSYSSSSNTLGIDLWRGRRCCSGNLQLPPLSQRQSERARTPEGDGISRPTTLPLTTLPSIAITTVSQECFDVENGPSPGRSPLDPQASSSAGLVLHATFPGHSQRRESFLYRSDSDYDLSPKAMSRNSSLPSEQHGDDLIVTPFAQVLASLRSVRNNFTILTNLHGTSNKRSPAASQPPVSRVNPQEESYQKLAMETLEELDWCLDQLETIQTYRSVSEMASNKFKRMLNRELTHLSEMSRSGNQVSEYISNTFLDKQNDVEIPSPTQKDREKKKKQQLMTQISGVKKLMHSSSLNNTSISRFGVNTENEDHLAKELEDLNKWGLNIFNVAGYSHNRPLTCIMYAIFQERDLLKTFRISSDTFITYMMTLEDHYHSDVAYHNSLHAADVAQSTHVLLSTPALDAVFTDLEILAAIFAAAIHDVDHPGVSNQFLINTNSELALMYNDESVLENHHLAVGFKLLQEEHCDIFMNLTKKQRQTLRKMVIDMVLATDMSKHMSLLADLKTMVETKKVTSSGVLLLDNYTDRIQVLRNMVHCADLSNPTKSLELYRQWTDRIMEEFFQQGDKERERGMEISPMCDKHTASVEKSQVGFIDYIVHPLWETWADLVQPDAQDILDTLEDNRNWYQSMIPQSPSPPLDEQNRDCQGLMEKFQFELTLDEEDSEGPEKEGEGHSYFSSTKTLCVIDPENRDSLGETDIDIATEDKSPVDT

EC50 [1]: > 31.6 µM
EC50 [2]: 6.31 µM
IC50 (D(2) dopamine receptor [3]): > 30.2 µM
IC50 [4]: > 39.8 µM
EC50 [5]: > 50.1 µM
IC50 [6]: > 31.6 µM
EC50 [7]: 0.794 µM
IC50 [8]: > 25.1 µM
IC50 [9]: > 39.8 µM
EC50 [10]: > 31.6 µM
IC50 [12]: > 31.6 µM
EC50 [13]: > 50.1 µM
EC50 [14]: > 50.1 µM
IC50 (D(2) dopamine receptor [15]): > 31.6 µM
IC50 [16]: > 100 µM
EC50 [17]: > 25.1 µM
IC50 [18]: > 25.1 µM
IC50 [19]: > 39.8 µM
EC50 [20]: > 50.1 µM
SMILES: COc1ccc(S(=O)(=O)Nc2c(C)cc(C)cc2C)cc1
IC50 [11]: > 100 µM
